This is an account of results in ChEMBL document CHEMBL1806428, “Design and synthesis of spiro derivatives of parthenin as novel anti-cancer agents” (Eur J Med Chem, 2011).

“And” between values parts separate entries of the source, which are not always exact repeats. Equal entries are not always repeated.

A short description of data set [1]: Partition coefficient, log P of the compound. It counts as physicochemical. The conditions noted are these: octanol/water.
A further data set relates to PC-3. Kind of data set: Cytotoxicity against human PC3 cells assessed as cell growth after 48 hrs by sulforhodamine B assay. It counts as functional, cell-based. An outline of the steps:
(§1)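 Log-phase cells seeded at 10^4/well and allowed to attach for 24 h at 37 °C, 5% CO2. Exposed for 48 h to 0.1–100 (1:10 serial dilutions), four replicate wells per condition. Fixed with cold 50% TCA for 1 h at 4 °C, stained with sulforhodamine B, dye dissolved in Tris, OD read at 540 nm. Blank-subtracted growth expressed relative to untreated cells (100%); IC50 reported.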

The next data set relates to DU-145. As to the kind of experiment: Cytotoxicity against human DU145 cells assessed as cell growth after 48 hrs by sulforhodamine B assay. It counts as functional, cell-based. An outline of the steps:
as §1
On the technique in general: In SRB staining, fixed cells bind dye roughly in proportion to their protein.

In the next data set the test system is SW-620. Kind of data set: Cytotoxicity against human SW620 cells assessed as cell growth after 48 hrs by sulforhodamine B assay. It counts as functional, cell-based. The method, boiled down:
as §1

The term logP denotes a log measure of how a compound divides between an organic and an aqueous phase. Take `C[C@H]1CC[C@@H]2[C@@H](OC(=O)[C@]23CC(c2ccc(Cl)cc2)N(c2ccccc2)O3)[C@]2(C)C(=O)C=C[C@@]12O` (mixture of isomers): the logP in data set [1] was 3.87.
The IC50 is the concentration that gives 50% inhibition. Turning to `C[C@H]1CC[C@@H]2[C@@H](OC(=O)[C@]23CC(c2cccc(F)c2)N(c2ccccc2)O3)[C@]2(C)C(=O)C=C[C@@]12O` (some centres undefined), the half-maximal inhibitory concentration (IC50) stood at 4.8 µM with PC-3 (Homo sapiens, PC-3, 48 h); 9 µM in the data set on PC-3 (pc-3); 5 µM with DU-145 (Homo sapiens, DU-145, 48 h); 8.1 µM in the data set with DU-145 (du-145); 4.8 µM in the data set with SW-620 (Homo sapiens, SW-620, 48 h); 5.1 µM in the data set on SW-620 (sw-620).
For the compound `COc1cccc(C2C[C@@]3(ON2c2ccccc2)C(=O)O[C@@H]2[C@H]3CC[C@H](C)[C@]3(O)C=CC(=O)[C@@]23C)c1` (mixture of isomers), the lipophilicity (logP) in data set [1] turned out to be 3.25.
For the compound `COc1ccc(C2C[C@@]3(ON2c2ccccc2)C(=O)O[C@@H]2[C@H]3CC[C@H](C)[C@]3(O)C=CC(=O)[C@@]23C)cc1` (some centres undefined), the IC50 with PC-3 (Homo sapiens, PC-3, 48 h) was 5.7 µM; in the data set on PC-3 (pc-3), 6 µM; in the data set with DU-145 (Homo sapiens, DU-145, 48 h) it was 6.4 µM; in the data set on DU-145 (du-145), 7.1 µM; with SW-620 (Homo sapiens, SW-620, 48 h) it was 7.3 µM; with SW-620 (sw-620) it was 4.2 µM.
As to `C[C@H]1CC[C@@H]2[C@@H](OC(=O)[C@]23CC(c2c(F)c(F)c(F)c(F)c2F)N(c2ccccc2)O3)[C@]2(C)C(=O)C=C[C@@]12O` (some centres undefined), the 50% inhibitory concentration (IC50) amounted to 5.6 µM in the data set on PC-3 (Homo sapiens, PC-3, 48 h); 5 µM with PC-3 (pc-3); 9.3 µM in the data set with DU-145 (Homo sapiens, DU-145, 48 h); 6.1 µM in the data set on DU-145 (du-145); 3 µM in the data set on SW-620 (Homo sapiens, SW-620, 48 h); 5.5 µM in the data set with SW-620 (sw-620).
As for `C[C@H]1CC[C@@H]2[C@@H](OC(=O)[C@]23CC(c2ccc(Cl)cc2)N(c2ccccc2)O3)[C@]2(C)C(=O)C=C[C@@]12O` (some centres undefined), the IC50 turned out to be 7.8 µM with PC-3 (Homo sapiens, PC-3, 48 h); 12 µM in the data set on PC-3 (pc-3); 7 µM with DU-145 (Homo sapiens, DU-145, 48 h); 6 µM with DU-145 (du-145); 7.5 µM with SW-620 (Homo sapiens, SW-620, 48 h); 5.1 µM in the data set on SW-620 (sw-620).
For `C[C@H]1CC[C@@H]2[C@@H](OC(=O)[C@]23CC(c2ccccc2F)N(c2ccccc2)O3)[C@]2(C)C(=O)C=C[C@@]12O` (some centres undefined), the concentration for half-maximal inhibition (IC50) came to 2.7 µM with PC-3 (Homo sapiens, PC-3, 48 h); 2.5 µM in the data set on PC-3 (pc-3); 4.1 µM in the data set with DU-145 (Homo sapiens, DU-145, 48 h); 6 µM in the data set on DU-145 (du-145); 9 µM in the data set on SW-620 (Homo sapiens, SW-620, 48 h); 10.2 µM in the data set with SW-620 (sw-620).
Consider `C[C@H]1CC[C@@H]2[C@@H](OC(=O)[C@]23CC(c2ccc(C#N)cc2)N(c2ccccc2)O3)[C@]2(C)C(=O)C=C[C@@]12O` (some centres undefined), for which the IC50 was determined as 4.8 µM in the data set with PC-3 (Homo sapiens, PC-3, 48 h); 9.1 µM with PC-3 (pc-3); 5 µM in the data set with DU-145 (Homo sapiens, DU-145, 48 h); 7 µM in the data set on DU-145 (du-145); 4.8 µM in the data set on SW-620 (Homo sapiens, SW-620, 48 h); 5 µM with SW-620 (sw-620).
`C[C@H]1CC[C@@H]2[C@@H](OC(=O)[C@]23CC(c2c(Cl)cccc2Cl)N(c2ccccc2)O3)[C@]2(C)C(=O)C=C[C@@]12O` (mixture of isomers) showed a logP in data set [1] of 4.45.
With `C[C@H]1CC[C@@H]2[C@@H](OC(=O)[C@]23CC(c2ccc([N+](=O)[O-])cc2)N(c2ccccc2)O3)[C@]2(C)C(=O)C=C[C@@]12O` (some centres undefined), the IC50 in the data set on PC-3 (Homo sapiens, PC-3, 48 h) came out at 8.4 µM; in the data set with PC-3 (pc-3), 9.3 µM; with DU-145 (Homo sapiens, DU-145, 48 h) it was 5.6 µM; in the data set with DU-145 (du-145) it was 6 µM; with SW-620 (Homo sapiens, SW-620, 48 h), 5.7 µM; in the data set with SW-620 (sw-620) it was 5.1 µM.
Regarding `C[C@H]1CC[C@@H]2[C@@H](OC(=O)[C@]23CC(c2ccccc2Cl)N(c2ccccc2)O3)[C@]2(C)C(=O)C=C[C@@]12O` (mixture of isomers), the logP in data set [1] amounted to 3.87.
As to `C[C@H]1CC[C@@H]2[C@@H](OC(=O)[C@]23CC(c2ccc(F)cc2)N(c2ccccc2)O3)[C@]2(C)C(=O)C=C[C@@]12O` (some centres undefined), the half-maximal inhibitory concentration (IC50) in the data set with PC-3 (pc-3) is 5.7 µM and 12 µM; in the data set on DU-145 (Homo sapiens, DU-145, 48 h), 6.4 µM; in the data set with DU-145 (du-145), 5 µM; with SW-620 (Homo sapiens, SW-620, 48 h), 7.3 µM; in the data set on SW-620 (sw-620), 6 µM.
Consider `Cc1ccc(C2C[C@@]3(ON2c2ccccc2)C(=O)O[C@@H]2[C@H]3CC[C@H](C)[C@]3(O)C=CC(=O)[C@@]23C)cc1` (some centres undefined), for which the IC50 in the data set with PC-3 (Homo sapiens, PC-3, 48 h) amounted to 8.5 µM; in the data set with PC-3 (pc-3), 9.1 µM; in the data set with DU-145 (Homo sapiens, DU-145, 48 h), 8.1 µM; in the data set with DU-145 (du-145), 6.3 µM; with SW-620 (Homo sapiens, SW-620, 48 h) it was 8.7 µM; in the data set with SW-620 (sw-620), 9 µM.
As to `C[C@H]1CC[C@@H]2[C@@H](OC(=O)[C@]23CC(c2ccc(Br)cc2)N(c2ccccc2)O3)[C@]2(C)C(=O)C=C[C@@]12O` (some centres undefined), the IC50 in the data set with PC-3 (pc-3) is 5.8 µM and 2.3 µM; in the data set on DU-145 (Homo sapiens, DU-145, 48 h), 5.3 µM; in the data set with DU-145 (du-145), 4.2 µM; in the data set with SW-620 (Homo sapiens, SW-620, 48 h) it was 6.7 µM; in the data set with SW-620 (sw-620), 8.1 µM.
On to `C[C@H]1CC[C@@H]2[C@@H](OC(=O)[C@]23CC(c2c(F)c(F)c(F)c(F)c2F)N(c2ccccc2)O3)[C@]2(C)C(=O)C=C[C@@]12O` (mixture of isomers), for which the logP in data set [1] amounted to 3.72.
With `C[C@H]1CC[C@@H]2[C@@H](OC(=O)[C@]23CC(c2ccccc2Cl)N(c2ccccc2)O3)[C@]2(C)C(=O)C=C[C@@]12O` (some centres undefined), the IC50 with PC-3 (Homo sapiens, PC-3, 48 h) worked out at 3.5 µM; in the data set with PC-3 (pc-3), 6.3 µM; in the data set on DU-145 (Homo sapiens, DU-145, 48 h), 6 µM; with DU-145 (du-145) it was 4.1 µM; in the data set on SW-620 (Homo sapiens, SW-620, 48 h), 5.5 µM; in the data set on SW-620 (sw-620) it was 9.2 µM.
